Lung fibro prol: blocks proliferation of human lung fibroblasts. 85,000 compounds, 1.1% hits. viability, % at 10 µM. LL 47 human lung fibroblast viability, ATP luminescence; stronger effect = lower value;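 active = viability at or below 50% in the single dose screen; inactive = viability above 50%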;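 note: compound exposure lasted 72 h before the ATP readout; 100% = median luminescence of untreated cell-only wells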
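Material: Human LL 47 lung fibroblast cells | Input: 1,150 cells/well | Buffer or medium: IMEM plus 15% FBS | Compound dosing: 0.1% DMSO in all compound wells | Times: Overnight cell rest, 72 h compound treatment at 37 °C | Signal: CellTiter-Glo luminescence measuring cellular ATP | Measure: % viability versus median cells-only luminescence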
H69AR inhibit: growth inhibitors of human H69AR lung tumor cells; 85,000 compounds, 6% hits; H69AR lung tumor viability, ATP luminescence, 72 h; stronger effect = lower value; viability, % at 10 µM;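 active = viability at or below 40%; inactive = viability above 40%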;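 note: multidrug resistant small cell line overexpressing MRP-1 efflux transporter; 100% = mean luminescence of untreated control wells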
HCT116 bCat-KO: beta-catenin-lacking colon tumor cell growth suppression | HCT116 beta-catenin knockout viability, CellTiter-Glo, 60 h; stronger effect = lower value | viability, % at 10 µM | 140,000 compounds, 1.5% hits;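 active = viability at or under a set limit, the compound median less 4 SD, cut at about 6% in these data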;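 note: 0% = Hyamine 1622 control at 20 µM and 100% = untreated cell control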
PTEN del growth: suppresses growth of cells with PTEN deletion; HCT116 PTEN-null viability, CellTiter-Glo, 60 h; stronger effect = lower value; viability, % at 10 µM; 140,000 compounds, 1.2% hits;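 active = viability at or below a set limit, 4 SD under the median of all tested compounds, cut at about 3.7% in these data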;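 note: PTEN knockout HCT116 line with beta catenin targeted HCT116 as companion control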
HUVEC prolif 384: human endothelial cell proliferation inhibition. 86,000 compounds, 1.1% hits. HUVEC proliferation, CellTiter-Glo luminescence, 72 h; stronger effect = lower value. viability, % at 10 µM (by protocol). AID 648;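 active = viability at or below 30%; inactive = viability above 30%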;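 note: 100% = median luminescence of DMSO-only cell control wells on each plate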
Active calls of the source: *; x = not tested or not shown. The sample as a whole holds a higher share of hits than the screen did.

SMILES	Lung fibro prol	H69AR inhibit	HCT116 bCat-KO	PTEN del growth	HUVEC prolif 384
COc1ccc(CNC(=O)c2ccc(NC(=O)C3CCCO3)cc2)cc1 (stereo not given)	101	90	107	100	102
CCOc1ccc(C2Nc3ccc4ccccc4c3-c3c2c(=O)oc2ccccc32)cc1 (stereo not given)	x	x	2.7*	4	x
Cc1ccccc1C(=O)N1CCC(C(N)=O)CC1	105	91	97	100	106
COc1cc(NC(=O)COC(=O)/C=C/c2c(C)nn(C3CCS(=O)(=O)C3)c2Cl)cc(OC)c1OC (stereo not given)	x	x	78	90	x
O=C1C2C3C=CC(C3)C2C(=O)N1c1cccc(-c2nc3ccccc3o2)c1 (stereo not given)	110	99	90	101	99
CCOC(=O)c1cc2sc(C)cc2n1CC(=O)N1CCOCC1	102	102	94	92	108
C=CCn1c(SCC(=O)c2ccc(NS(=O)(=O)c3ccccc3)cc2)nnc1-c1cccs1	94	44	94	95	97
O=C(NCc1cc(Br)cc(Br)c1OC(=O)c1ccccc1[N+](=O)[O-])c1ccccc1	x	x	60	62	x
COCCCNC(=O)CN1CCN(Cc2ccc(Cl)cc2)C1=O	94	98	98	94	89
CN(C)C/C(Cl)=C(\Cl)c1ccccc1	99	12*	93	94	97
CCN1C(=O)/C(=C2/C=Cc3ccccc3N2C)OC1=S	91	28*	10	15	88
Cn1c(O)c(C(C#N)=C2N=c3ccccc3=N2)c2ccccc21	74	14*	86	74	50
O=C(O)C1CCCCC1C(=O)Nc1cccc2ccccc12 (stereo not given)	108	83	91	94	92
COc1cccc(C2C3=C(CC(C)(C)CC3=O)Nc3cc4c(cc32)OCO4)c1 (stereo not given)	94	32*	94	94	78
O=C(c1nn2c(C(F)(F)F)cc(-c3ccco3)nc2c1Br)N1CCCc2ccccc21	46*	39*	66	80	65
CCn1c(C)nc2cc(-c3nc4n(n3)Cc3ccccc3-4)ccc21	24*	16*	17	16	26*
CCN(CC)CCNC(=O)c1c(C)n(-c2ccccc2)c2cc(Br)c(OC)cc12	56	25*	6	14	6.1*
CCOC(=O)N1CCC(NC(=O)c2cnc3n(c2=O)CCS3)CC1	111	93	x	x	104
CCCCCc1c(C)nc(Nc2nc(C)c3cc(OC)ccc3n2)[nH]c1=O	96	70	57	64	78
CCCCn1cnc2cc(NCc3ccncc3)ccc21	91	100	96	95	106
O=C(/C=C/NNC(=O)c1ccccc1)c1ccccc1	20*	87	87	91	101
CN1C2C=C3C(C#N)=C(N)C(C#N)(C#N)[C@@H](c4cccc(F)c4)[C@@H]3C1CC2 (stereo not given in full)	98	81	94	97	100
O=C(Nc1ccc(Cl)cn1)c1ccc(-c2cc(Cl)ccc2Cl)o1	x	x	3.1*	7	x
CCN(c1nc(C)cc(OC)n1)S(=O)(=O)c1ccccc1	x	x	90	92	x
Cc1coc(NC(=O)CSc2nc(-c3ccncc3)cc(C(F)(F)F)c2C#N)n1	99	38*	92	82	88
SMILES	Lung fibro prol	H69AR inhibit	HCT116 bCat-KO	PTEN del growth	HUVEC prolif 384
C1CNCCNCCNCCN1	95	97	x	x	99
Cc1ccc(N=Nc2c(C)[nH][nH]c2=O)c(C)c1	91	24*	37	33	13*
C[C@H](NC(=O)Cn1cncn1)c1ccccc1	x	x	101	104	x
CC(C)(C)n1nnnc1C(c1cccs1)N(Cc1cccnc1)Cc1ccccc1Cl (stereo not given)	89	4.0*	13	12	70
Cc1csc(NC(=O)c2c(O)c3cccc4c3n(c2=O)CCC4)n1	96	36*	x	x	128
CCc1nc(SCC(=O)NCc2ccccc2)c2c(=O)n(C)c(=O)n(C)c2n1	94	27*	95	84	87
CN(C)CCCN(C(=O)c1cc2ccccc2oc1=O)c1nc2c(F)cccc2s1	x	x	95	114	x
O=C(Cn1ccc2ccccc2c1=O)NCCC(=O)N1CCN(c2cccc(C(F)(F)F)c2)CC1	94	80	62	72	83
O=C(Nc1ccc(OC(F)(F)C(F)F)c(NC(=O)c2cccc(F)c2)c1)c1cccc(F)c1	x	x	90	66	x
CN(C)S(=O)(=O)c1ccc(Cl)c(NC(=O)c2ccncc2)c1	x	x	88	91	x

Bioassay records as filed in PubChem.
